Series [1] has as its target Heat shock protein beta-1 (Homo sapiens) (UniProt P04792). In words: Inhibition of HSP27 in human T98G cells assessed as reduction in AR expression level at 100 nM incubated for 12 hrs by immunofluorescence analysis. It is filed as cell-based. In short, it runs like this:
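T98G cells on coverslips, 24 h after seeding, were treated 12 h with 100 nM, DHT 10 nM, or both. Cells were fixed in 4% paraformaldehyde, permeabilized with 0.1% Triton X-100 and blocked with 1% BSA. They were stained 1 h each with AR and HSP27 primary and fluorescent secondary antibodies, with DAPI for nuclei.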

The target is the same in series [2]. In words: Inhibition of HSP27 in human U87 cells assessed as induction of AR degradation at 25 to 100 nM by Western blot analysis. The class given is cell-based. The conditions noted are these: dose 25-100 nM. In short, it runs like this:
(§1)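 Cells were treated in six-well plates (with or without MG132 where stated), then lysed in RIPA with protease inhibitors. 50 μg protein was run on 10% SDS-PAGE and transferred to PVDF. Membranes were blocked in 5% milk/TBS-T, probed with AR or AR-V7 antibodies overnight at 4 °C, and detected by chemiluminescence. Densitometry was used; n = 3.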
(In general: In western blotting, separated proteins are transferred to a membrane and probed.)

The test system of series [3] is T98G. In words: Antiproliferative activity against human T98G cells overexpressing AR assessed as reduction in cell viability incubated for 48 hrs by MTT assay. It is filed as functional, cell-based. In short, it runs like this: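 MTT assay; 3000 cells/well in RPMI 1640 or DMEM with 10% FBS, seeded 24 h, then exposed 48 h to a range of concentrations in DMSO (final ≤0.1%); vehicle controls. MTT 1 mg/mL for 2 h at 37 °C, dye dissolved in DMSO, absorbance 570 nm; eight replicates; IC50 by nonlinear regression.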

Series [4] is described as follows: Dissociation constant, pKa of the compound. It is filed as physicochemical.
In series [5] the target is Heat shock protein beta-1 (Homo sapiens) (UniProt P04792). In words: Inhibition of HSP27 in human U87 cells assessed as downregulation of androgen receptor by Western blot analysis. It is filed as cell-based. The conditions noted are these: dose 25-100 nM. In short, it runs like this: as §1
The test system of series [6] is Mus musculus. The series can be described thus: In vivo inhibition of HSP27 in human U87 cells xenografted in NCR nude mouse assessed as reduction in AR expression level in tumors at 20 mg/kg, ip administered thrice weekly for 14 days by Western blot analysis. It is filed as functional, organism-based. The conditions noted are these: time 14.0 day. In short, it runs like this: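 Tumors from U87 flank xenografts in male nude mice dosed at 20 mg/kg IP or orally three times weekly for 14 days. The two tumors of each mouse were pooled and homogenized in RIPA with protease inhibitors and PMSF. AR was then measured by western blot; n = 4.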

The subject of series [7] is U-87 MG. In words: Antitumor activity against human U87 cells xenografted in NCR nude mouse assessed as reduction in tumor size at 20 mg/kg, ip administered thrice weekly for 14 days by vernier caliper method. The conditions noted are these: U-87MG ATCC, time 14.0 day. The class given is functional, organism-based. In short, it runs like this:
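Male NCRNU nude mice, 5–6 weeks, 5 × 10^6 U87 cells in PBS injected subcutaneously into left and right flank (n = 4 mice, 8 tumors per group). Dosing began near 50 mm3: 20 mg/kg in PBS IP or oral, three times weekly for 14 days, vehicle DMSO. Calipers three times weekly, V = 2/3·d1·d2²; tumors weighed after CO2 euthanasia.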
(In general: Xenograft models place foreign cells or tissue in a host animal.)

The structures appear in SMILES notation. The source made the active and inactive calls. The rule behind the calls is not given here.

Chain of Heat shock protein beta-1 (Homo sapiens) (P04792 whole entry): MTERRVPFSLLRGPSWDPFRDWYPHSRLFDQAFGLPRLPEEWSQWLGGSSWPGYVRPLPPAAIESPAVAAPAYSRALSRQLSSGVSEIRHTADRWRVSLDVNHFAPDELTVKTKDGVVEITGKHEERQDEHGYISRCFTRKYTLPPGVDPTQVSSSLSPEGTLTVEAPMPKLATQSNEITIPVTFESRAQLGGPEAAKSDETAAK

Usually IC50 stands for the concentration that gives 50% inhibition. For orientation: pKa means the negative logarithm of the acid dissociation constant. Lower therefore signals a group that gives up its proton readily. As to `COc1ccc(C(=O)Nc2ccc(NS(C)(=O)=O)c(OCc3cc(OC)ccc3OC)c2)cc1`, the inhibition entry in series [1], in series [2] and in series [6] was “Active” each time. For the same compound, in series [3], the IC50 amounted to 2.01 nM. In addition, the pKa in series [4] stood at 8.65. Also, the inhibition result in series [5] is “Dose-dependent effect”. Besides, the outcome in series [7] was Active.

The record behind these values is ChEMBL document CHEMBL4706680, “Small-Molecule HSP27 Inhibitor Abolishes Androgen Receptors in Glioblastoma” (J Med Chem, 2021).
